Assay outcomes as filed in PubChem BioAssay.
RGS4 block – human RGS4 inhibition. AID 463165. P49798. HEK293 M3R/RGS4 inducible, Fluo-4 calcium flux; hits give high values; triggered by carbachol at its EC20. 310,000 compounds, 0.45% hits. B-score at 10 µM;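 active = B-score, a plate-corrected calcium signal, over three deviations above library mean, with baseline fluorescence within five deviations of library mean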;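 note: RGS4 expression induced by doxycycline in cells with stable M3 receptor; B-score is computed from the integrated fluorescence ratio over baseline after carbachol; higher B-score means a larger calcium signal and so more RGS4 inhibition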
Target sequence (P49798 whole entry, looked up): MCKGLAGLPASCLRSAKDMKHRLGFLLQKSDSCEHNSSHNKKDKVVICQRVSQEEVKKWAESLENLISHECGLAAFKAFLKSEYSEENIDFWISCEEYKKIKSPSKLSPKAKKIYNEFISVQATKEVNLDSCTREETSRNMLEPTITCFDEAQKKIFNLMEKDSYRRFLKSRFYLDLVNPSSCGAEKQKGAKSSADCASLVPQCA
MrgX1 allo act – human MrgX1 positive allosteric modulation, primary screen | 310,000 compounds, 0.63% hits | B-score at 10 µM | MrgX1-HEK293, Fluo-4 calcium flux, FDSS; hits give high values | Q96LB2;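 active = plate-corrected calcium response at least 3 library SD above typical, normal starting fluorescence, not activating the receptor alone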;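 note: compound read alongside a low EC10 to EC30 dose of BAM8-22 agonist; peak minus trough fluorescence over baseline measured at the second addition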
Target sequence (Q96LB2 whole entry, looked up): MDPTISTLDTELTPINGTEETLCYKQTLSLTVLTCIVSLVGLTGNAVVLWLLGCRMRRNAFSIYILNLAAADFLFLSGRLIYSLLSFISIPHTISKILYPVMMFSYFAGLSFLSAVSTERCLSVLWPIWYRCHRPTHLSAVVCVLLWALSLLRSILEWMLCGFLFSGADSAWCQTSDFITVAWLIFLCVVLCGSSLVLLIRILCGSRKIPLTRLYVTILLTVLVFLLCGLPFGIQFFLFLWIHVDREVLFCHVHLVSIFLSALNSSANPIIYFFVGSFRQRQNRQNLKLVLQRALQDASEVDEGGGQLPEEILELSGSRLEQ
RGS4 act – potentiators or activators of RGS4 | HEK293 M3R/inducible RGS4, carbachol calcium flux Fluo4; hits give low values | B-score at 10 µM | 310,000 compounds, 0.92% hits | AID 463111;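 active = B-score of the integrated calcium signal more than 4 SD below the library mean, with starting fluorescence not abnormally high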;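 note: negative B-score means reduced calcium response which marks RGS4 activation or potentiation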
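System – HEK293 FlpIn-TREx cells, stable M3R, doxycycline-inducible RGS4 · Reagent – ECmax carbachol challenge · Times – compound preincubation 20 min at room temperature before agonist · Technique – Fluo4 fluorescence kinetic imaging of calcium · Measure – B score of integrated Fluo4 ratio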
MrgX1 agonist – agonists of human MrgX1 receptor; Q96LB2; MrgX1-HEK293 cells, Fluo-4 calcium fluorescence, agonist mode; hits give high values; B-score at 10 µM; 310,000 compounds, 0.44% hits;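 active = calcium response B-score plate-corrected fluorescence ratio at least 3 library SD, with starting fluorescence B-score inside 5 SD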
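System – MrgX1-expressing HEK293 cells · Incubation – cells plated overnight, dye loaded 0.5 h 37 °C, 0.5 h room temperature · Technique – kinetic Fluo-4 NW fluorescence of intracellular calcium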
MrgX1 antag – blocks BAM8-22 activation of human MrgX1 receptor | B-score at 10 µM | Q96LB2 | 310,000 compounds, 1.3% hits | AID 588676 | MRGX1-HEK293 calcium flux, Fluo-4, BAM8-22 antagonism; hits give low values;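 active = calcium-response B-score plate-corrected more than 3 library SD below zero, starting fluorescence within 5 deviations, no agonist response on first addition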;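 note: peak minus trough fluorescence over baseline after final BAM8-22 challenge near maximal dose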
MrgX1 antag conf – confirmation of human MrgX1 receptor antagonists | 2,300 compounds, 19% hits | MrgX1-HEK293, BAM8-22 calcium flux, Fluo-4; hits give low values | shares compounds with MrgX1 antag | remaining BAM8-22 calcium response % of control (hits give low values), % at 10 µM | AID 602420;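 active = remaining agonist calcium response no higher than 100% minus 3 SD of agonist-only control wells, with starting fluorescence near control levels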;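 note: agonist BAM8-22 given at a near maximal EC90 to ECmax level; peak minus minimum fluorescence divided by baseline after agonist addition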
HEK293 Ca flux – MrgX1 antagonist counter-screen hit in parental HEK293 cells; shares compounds with MrgX1 antag; Fluo-4 calcium fluorescence, FDSS; fluorescence ratio F(max-min)/F0 at 10 µM; 4,000 compounds, 2% hits;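 active = duplicate-averaged calcium fluorescence ratio at least three times the standard deviation of buffer wells, a nonspecific response in parental cells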
HEK293 Ca counter – counter-screen for MrgX1 allosteric activators: effect in parental HEK293 cells; shares compounds with MrgX1 antag; parental HEK293 calcium flux, Fluo-4 fluorescence ratio; hits give high values; fluorescence ratio F(max-min)/F0 at 10 µM; 4,000 compounds, 0.4% hits;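 active = calcium fluorescence ratio, averaged over duplicates, at least 3 SD of the buffer-well ratio, meaning a nonspecific response in receptor-free cells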;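 note: untransfected parental HEK293 lacking MrgX1 used as counterscreen for MrgX1 allosteric activators; fluorescence change taken during the second addition on a kinetic imager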
HEK293 Ca cntr2 – activity in parental HEK293 cells lacking MrgX1 receptor; fluorescence ratio F(max-min)/F0 at 10 µM; Fluo-4 calcium fluorescence (FDSS); hits give high values; AID 624115; shares compounds with MrgX1 antag; 4,000 compounds, 8.7% hits;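 active = calcium fluorescence ratio at least three times the spread of buffer wells, meaning a non-specific response in parental cells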
Active calls of the source: *; i = inactive; · = no result given. Sampled rows, rich in hits. Any-hit rate of the full collection: about 3.5%.

SMILES	RGS4 block	MrgX1 allo act	RGS4 act	MrgX1 agonist	MrgX1 antag	MrgX1 antag conf	HEK293 Ca flux	HEK293 Ca counter	HEK293 Ca cntr2
CCOc1ccc2oc(=O)cc(CN3CCOCC3)c2c1	i	i	i	i	-7.3*	i	i	i	i
CCC(=O)Nc1ccccc1C(=O)OCC(=O)c1ccc2ccccc2c1	i	i	i	i	-6.3*	i	i	i	i
CN=Cc1cc(-c2ccccc2)sc1O	i	i	i	i	-6.2*	i	i	i	i
CC(=O)c1sc(NC(=O)COc2ccc(Cl)cc2Cl)nc1C	i	i	i	i	-4.7*	i	i	i	i
COc1cccc(NC(=S)N(CCN(C)C)C(C)c2ccncc2)c1 (configuration not stated)	i	i	i	i	i	·	·	·	·
CCOc1ccc(NC(=O)CS(=O)(=O)c2cn(C)c3ccccc23)cc1	i	i	i	i	-8*	i	i	i	i
NC(=O)C1CCN(c2ncnc3c2c(-c2ccccc2)cn3-c2ccccc2)CC1	i	i	i	i	-5.2*	i	i	i	i
Cc1ccc(S(=O)(=O)NCCC(=O)NCc2ccco2)cc1	i	i	i	i	-4.6*	i	i	i	i
COc1ccc(Cc2nnc(NS(C)(=O)=O)s2)cc1	i	i	i	i	-6.4*	i	i	i	i
COCCC(=O)N1CCCC(CNS(=O)(=O)c2ccc(OC)cc2)C1 (configuration not stated)	i	i	i	i	i	·	·	·	·
CC12C(=O)N(c3ccccn3)C(=O)C1C1C=CC2C1 (configuration not stated)	i	i	i	i	-5*	i	i	i	i
CC(C)c1cc(=O)oc2c3c4c(cc12)CCCN4CCC3	i	i	i	i	i	·	·	·	·
Cc1ccnc2c(N3C(=O)C4C5C=CC(C5)C4(C)C3=O)cccc12 (configuration not stated)	i	i	i	i	i	·	·	·	·
CCCSCCCNC(=O)CC1Oc2ccccc2NC1=O (configuration not stated)	i	i	i	i	-4.9*	i	i	i	i
O=C(/C=C1\SC(=O)NC1=O)Nc1ccc(C(=O)O)cc1	i	i	i	i	-10*	i	i	i	i
O=C(NC1CCCC1)c1nc2c(nnn2Cc2ccccc2Cl)c(=O)[nH]1	i	i	i	i	i	·	·	·	·
Cc1cc(C)c(NC(=O)c2cc(=O)c3ccccc3o2)c(C)c1	i	i	i	i	i	·	·	·	·
OC1CCN(CC(O)C(F)(F)F)CC1 (configuration not stated)	i	i	i	i	-5.7*	i	i	i	i
COc1ccc(NC(=O)c2nnn(Cc3ccc(SC)cc3)c2N)c(OC)c1	i	i	i	i	-4.7*	i	i	i	i
CSC1=NCCN1C(=O)c1ccc(Br)o1	i	i	i	i	-5.4*	i	i	i	i
COc1ccccc1C(=O)N/C(=C\c1cn(S(=O)(=O)N(C)C)c2ccccc12)C(=O)N1CCCCC1	i	i	i	i	i	·	·	·	·
O=C(Nc1ccc(Cl)cn1)c1ccc([N+](=O)[O-])o1	i	·	i	·	·	·	·	·	·
C=CCn1c(COc2ccccc2)nnc1SC(C)C(=O)N/N=C/c1cc(Cl)ccc1O (configuration not stated)	i	i	i	i	i	·	·	·	·
Cc1ccc2c(c1)sc(-c1ccc(N(C)C)cc1)[n+]2C	i	i	i	i	-11*	i	0.66*	i	i
O=C(NCCc1ccccc1)NC(Cc1ccccc1)C(=O)O (configuration not stated)	i	i	i	i	i	·	·	·	·
SMILES	RGS4 block	MrgX1 allo act	RGS4 act	MrgX1 agonist	MrgX1 antag	MrgX1 antag conf	HEK293 Ca flux	HEK293 Ca counter	HEK293 Ca cntr2
O=C(c1cc(-c2ccccn2)nc2ccc(Br)cc12)N1CCc2ccccc2C1	i	·	i	·	·	·	·	·	·
COc1ccc(C(=O)NCC(=O)OCC(=O)Nc2sccc2C#N)cc1OC	i	i	i	i	-4.6*	i	i	i	i
O=C(COc1ccc(S(=O)(=O)NC2CCCCC2)cc1)NCc1cccnc1	i	i	i	i	i	·	·	·	·
c1ccc(OCCOCCN2CCN(C(c3ccccc3)c3ccccc3)CC2)cc1	i	i	i	i	i	·	·	·	·
CN(CCO)c1c2c(nc3cc(-c4cccc(F)c4)nn13)CCCC2	i	i	i	i	-9.6*	i	i	i	i
Cc1ccc(C)c(OC2=NS(=O)(=O)c3ccccc32)c1	i	i	i	i	-4.8*	i	i	i	i
CC(C)(C)C1CCc2sc(C(=O)NNC(=O)CCl)cc2C1 (configuration not stated)	i	·	i	·	·	·	·	·	·
CCCOC(=O)c1cc(=O)[nH]c2ccccc12	i	i	i	i	-4.7*	i	i	i	i
CC[n+]1c(C)sc2cc(C)ccc21	i	i	i	i	i	·	·	·	·
O=C(Nc1cccnc1)c1cc(S(=O)(=O)N2CCCCC2)c(Cl)cc1Cl	i	i	i	i	i	·	·	·	·
COC(=O)c1ccc(Nc2ncnc3c2cnn3-c2cccc(C)c2)cc1	i	i	i	i	-4.8*	i	i	i	i
O=C(CN1CCCN(Cc2ccc(F)cc2Cl)C1=O)NC1CCCC1	i	i	i	i	i	·	·	·	·
CC(C(=O)Nc1ccccc1)N(c1cccc(Cl)c1)S(C)(=O)=O (configuration not stated)	i	i	i	i	i	·	·	·	·
